From PubChem BioAssay
M5 ag: human M5 muscarinic receptor agonists, primary screen, CHO-K1 cells, Fluo-8 calcium fluorescence; Muscarinic acetylcholine receptor M5 (Homo sapiens), P08912; CHO-K1 hM5 cells; 0% DMSO wells, 100% maximal acetylcholine response; activation, % at 3 µM; 360,000 tested, 0.19% active; AID 624037, 2012;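 active = activation above the run's mean over test compounds plus 3 SD, cut at about 23% in these data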;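 note: signal is peak over basal fluorescence ratio across the kinetic read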
CHRM5 antagonist: human M5 muscarinic receptor antagonists, primary screen, CHO cells, Fluo-8 calcium fluorescence; inhibition, % at 3 µM; 360,000 tested, 0.59% active; AID 624040, 2012; Muscarinic acetylcholine receptor M5 (Homo sapiens), P08912; CHO-hM5 cells, ACh EC80;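 active = inhibition above a per-plate cutoff, the mean of that plate's test compounds plus 3 SD, cut at about 27% in these data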;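 note: 0% = acetylcholine EC80 with DMSO and 100% = DMSO without agonist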
CHRM4 PAM: human M4 muscarinic receptor positive allosteric modulators, primary screen, CHO-K1 cells, Fluo-8 calcium fluorescence | 360,000 tested, 0.4% active | activation, % at 3 µM | Muscarinic acetylcholine receptor M4 (Homo sapiens), P08173 | CHO-K1 hM4/Gqi5, ACh EC20; 0% = ACh EC20, 100% = maximal ACh;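 active = activation above its plate's cutoff, the mean activation of sample wells plus 3 SD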
Target sequence (P08173 whole entry, looked up): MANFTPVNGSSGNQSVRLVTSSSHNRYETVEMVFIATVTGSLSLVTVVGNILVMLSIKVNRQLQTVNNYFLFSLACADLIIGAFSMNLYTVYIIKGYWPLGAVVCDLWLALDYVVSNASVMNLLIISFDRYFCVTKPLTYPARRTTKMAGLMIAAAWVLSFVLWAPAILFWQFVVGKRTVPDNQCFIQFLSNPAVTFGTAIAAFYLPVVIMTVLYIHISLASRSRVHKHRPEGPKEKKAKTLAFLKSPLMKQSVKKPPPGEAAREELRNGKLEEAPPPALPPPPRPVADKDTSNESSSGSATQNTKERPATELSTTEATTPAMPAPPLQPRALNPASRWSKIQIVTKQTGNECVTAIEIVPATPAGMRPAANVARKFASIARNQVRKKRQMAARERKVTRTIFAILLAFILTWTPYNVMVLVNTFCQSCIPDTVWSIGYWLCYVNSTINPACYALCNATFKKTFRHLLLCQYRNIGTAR
M4 ag: human M4 muscarinic receptor agonists, primary screen, CHO-K1 cells, Fluo-8 calcium fluorescence. 360,000 tested, 0.14% active. AID 624127, 2012. activation, % at 3 µM. CHO-K1 hM4/Gqi5; vehicle 0%, full acetylcholine response 100%. Muscarinic acetylcholine receptor M4 (Homo sapiens), P08173;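 active = activation above the run mean over all test wells plus 3 SD, cut at about 32% in these data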;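 note: peak over basal fluorescence ratio per well then scaled between controls; 0% = DMSO wells and 100% = acetylcholine at EC100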
M5 PAM: human M5 muscarinic receptor positive allosteric modulators, primary screen, CHO-K1 cells, Fluo-8 calcium fluorescence; Muscarinic acetylcholine receptor M5 (Homo sapiens), P08912; CHO-K1 hM5, ACh EC20 PAM; 0% = ACh EC20, 100% = ACh EC100; activation, % at 3 µM; 360,000 tested, 0.3% active;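 active = activation above the run cutoff, the mean activation of all test compounds plus 3 SD, cut at about 18% in these data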
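System: CHO-K1 hM5 cells. Reagent: acetylcholine, EC20 level. Compound dosing: single dose, 3 µM nominal final test concentration. Timing: Post-acetylcholine fluorescence recording 140 s. Detection: Fluo-8 calcium fluorescence. Read-out: % activation, ACh-normalized. Benchmarks: ACh EC20 and EC100 wells. Repeats: singlicate, one well per test compound.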
CHRM4 antagonist: human M4 muscarinic receptor antagonists, primary screen, CHO cells, Fluo-8 calcium fluorescence; CHO-hM4 cells, ACh EC80; inhibition, % at 3 µM; 360,000 tested, 0.73% active;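 active = inhibition above its plate's cutoff, the mean inhibition of sample wells plus 3 SD, cut at about 27% in these data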;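 note: 0% = acetylcholine EC80 with DMSO and 100% = DMSO without agonist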
Numbers without * were called inactive. This is a sample that favours compounds with a hit; in the whole collection about 1.9% have one here.

SMILES	M5 ag	CHRM5 antagonist	CHRM4 PAM	M4 ag	M5 PAM	CHRM4 antagonist
CC(C)(C)Nc1nc(Nc2ccc([N+](=O)[O-])cc2)nc(NC(C)(C)C)n1	3	23	15*	6	-1	20
CC(C)CN(C(=O)COC(=O)CCc1c[nH]c2ccccc12)c1c(N)n(Cc2ccccc2)c(=O)[nH]c1=O	1	7	2	2	1	0
O=C(NCc1cccnc1)/C(=C/c1ccc(-c2ccc(Cl)cc2)o1)S(=O)(=O)c1ccccc1	3	-1	-20	9	-3	28*
CC(=O)Nc1ccc(S(=O)(=O)Nc2nc(C)nc3sc(C)c(C)c23)cc1	-2	-20	21*	-1	10	-12
CCOC(=O)C1=C(COC(=O)CNS(=O)(=O)c2ccc(NC(C)=O)cc2)NC(=O)NC1C (stereo not given)	2	7	22*	2	0	-5
CCN(C(=O)c1ccc(NC(C)=O)cc1)c1ccccc1	2	-6	19*	0	-1	-19
Cc1noc(C)c1S(=O)(=O)Nc1ccc(C(=O)N2CCN(c3cccc(Cl)c3)CC2)cc1	7	27*	-6	35*	-21	6
CC(C)CC(NC(=O)c1ccc(Cl)cc1Cl)C(=O)O (stereo not given)	0	-11	13	3	19*	-2
Cc1ccc(S(=O)(=O)N2C3CCCCC3O[C@H]2CC(=O)c2cccs2)cc1 (stereo not given in full)	1	-14	-2	3	13	-3
C[N+](C)(CCOc1ccccc1)Cc1ccccc1	-2	7	-4	0	-5	7
CC(=O)NC(C)(c1ccccc1)c1nc(-c2cnc3ccccc3c2)cs1 (stereo not given)	1	-3	-2	1	-2	-2
COc1ccc(C2NCCc3c2[nH]c2ccccc32)cc1COc1ccc(F)cc1 (stereo not given)	7	12	-4	28	3	37*
COc1cccc(CN2CCC2(C)C(=O)Nc2ccc(Cl)c(Cl)c2)c1F (stereo not given)	-2	8	-4	-1	-8	-21
O=C(Nc1nc2nccc(-c3ccccc3)n2n1)c1ccccc1	-3	11	-16	-1	-3	100*
Cc1ccc(S(=O)(=O)Nc2ccc3c(c2)nc(CCN2CCN(c4ccccn4)CC2)n3C)cc1	-9	14	-12	5	-6	17
CN1OC[C@@H]2CN[C@H](c3ccc(-c4cc5ccccc5o4)cc3)C[C@@H]21	-1	-1	-1	3	4	6
Cc1ccccc1CNC(=O)c1[nH]c(C(F)(F)F)nc1-c1ccccc1	5	13	-6	7	-2	8
CC[C@H](C)Cc1cn([C@@H](CCCCN)C(=O)NCCCCCCCCCCC(=O)N2CCNCC2)nn1	-10	3	3	0	7	-5
c1ccc(-c2noc(-c3cccc4ccccc34)n2)cc1	-1	4	16*	0	8	-10
CCCCCCCCN1N=N[C@H]2[C@H]1[C@@H]1C[C@H]2N(C(=O)OC(C)(C)C)O1	-3	3	-15	3	-10	31*
CCn1c(N)c(C(=O)NCCOC)sc1=S	-1	-4	17	2	-1	-8
COc1ccc(/C=N/NC(=O)CCn2cnc(-c3ccccc3)c2-c2ccccc2)cc1	1	-3	7	0	-2	85*
COc1cccc(CNC(=O)CCNS(=O)(=O)c2ccc3[nH]c(=O)oc3c2)c1	-3	-4	16*	0	6	-4
CC(=O)c1cccc(NC(=O)/C(=C\c2cccnc2)NC(=O)c2ccccc2)c1	0	13	-12	0	-3	29*
O=C(NCCOc1ccccc1)c1ccccc1[N+](=O)[O-]	1	5	1	1	6	-12
SMILES	M5 ag	CHRM5 antagonist	CHRM4 PAM	M4 ag	M5 PAM	CHRM4 antagonist
CC(C)CN(C(=O)COC(=O)CCCc1c[nH]c2ccccc12)c1c(N)n(Cc2ccccc2)c(=O)[nH]c1=O	-2	29*	-2	1	-6	7
COc1cc(C(CCN2CCCC(C)C2)c2c(OC)cc(OC)c3c2OC(=O)CC3c2ccc(N(C)C)cc2)cc(OC)c1OC (stereo not given)	2	-2	10	3	22*	3
Cc1ccccc1C(=O)NC1CC2CCCC(C1)N2CC(C)C (stereo not given)	-1	8	-11	-1	-9	27*
COc1ccc(C2NCCc3c2[nH]c2ccccc32)cc1CSc1nc2ccccc2s1 (stereo not given)	-3	4	-12	9	-4	32*
Cc1cc(Br)cn2c(CC(C)(C)C)c(C3CCCCC3)nc12	2	-6	9	0	6	-8
Cc1ccc2c(CN3CCN(c4ccc(Cl)c(Cl)c4)CC3)cc(=O)oc2c1	3	7	10	1	-1	0
CCCCNC(=O)C1(C)CCN1C(=O)c1oc2ccccc2c1C (stereo not given)	-2	4	5	1	-2	-11
Cc1cc(OCCCC(=O)Nc2cccc(-n3cnnn3)c2)ccc1Cl	6	27*	-14	19	-17	13
CCc1nc2ccc(C(=O)N3CCN(S(=O)(=O)CC)CC3)cn2c1N(CC)CCOC	1	1	6	0	4	-4
Cc1cnc2nc(-c3ccccc3)ccc2c1	1	-10	8	0	11	-10
COc1cc2sc(C)nc2c2sccc12	-6	-23	18*	0	-1	-10
COc1ccccc1Nc1nc(=O)[nH]nc1C	-3	14	-1	1	-7	6
Cc1cc2nc(C3CCCCC3)c(CC(C)(C)C)n2c(C)c1Br	-1	-4	3	1	-6	-16
O=C(NC1CC1)c1ccc(CSCc2ccc(Cl)cc2)o1	4	5	0	6	-4	3
COC(=O)c1cn(NC(=O)c2cc(OC)c(OC)c(OC)c2)c(=O)c2ccccc12	9	-10	17	0	24*	-9
COc1ccc(CNC(=O)CCNC(=O)C2CCN(S(=O)(=O)c3ccc(OC)cc3)CC2)cc1	-1	-1	19*	0	-7	-15
COc1cc([C@@H]2c3cc4c(cc3[C@H](O)[C@H]3COC(=O)[C@H]23)OCO4)cc(OC)c1OC	1	4	-16	2	-14	55*
CCOC(=O)Cc1c(-c2cccc(Br)c2)nc2c3ccccc3ccn12	1	9	-6	4	-10	-5
O=C(Cn1c(=O)c2cccn2c2ccc(F)cc21)N1CCN(c2ccc(F)cc2)CC1	-2	28*	-5	2	-10	3
CCC(C)n1c(=O)c(C(=O)Nc2ccccc2S(N)(=O)=O)c(O)c2ccccc21 (stereo not given)	-1	-11	7	0	27*	-2
